Assays:
[1] = Selectivity index, ratio of CC50 for human HepG2.2.15 cells to IC50 for inhibition of Hepatitis B virus DNA replication; format: functional
Method in brief: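 SI = CC50/IC50. CC50 is from neutral red uptake after 9 days of treatment. IC50 is from Southern blot of intracellular HBV DNA after eight daily doses, in 2.2.15 cells.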

[2] = Cytotoxicity against human HepG2(2.2.15) after 9 days by neutral dye uptake method; format: cell-based; conditions: HepG2(2.2.15) cells
Method in brief: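 Confluent 2.2.15 cells were exposed to compound in culture medium for 9 consecutive days, with untreated controls on every plate. Viability was read as neutral red uptake by absorbance at 510 nm relative to untreated cells, giving CC50. Mean and SD of three separate experiments.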

Hepatitis B virus [3] = test: Antiviral activity against Hepatitis B virus infected in HepG2.2.15 assessed as inhibition of HBsAg production at <60.8 +/- 4.6 uM by EIA; format: functional, organism-based; conditions: hepg2 2.2.15
Hepatitis B virus [4] = test: Antiviral activity against Hepatitis B virus infected in HepG2.2.15 assessed as inhibition of HBV replication by quantitative Southern blot hybridization analysis; format: functional, organism-based; conditions: HepG2 2.2.15
Method in brief: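 Confluent 2.2.15 cells in RPMI 1640 with 2% FBS, dosed daily for eight consecutive days, with medium and compound replaced each day; untreated cell control. Intracellular HBV DNA quantified by Southern blot hybridization eight days after first treatment. IC50 is 50% inhibitory concentration; mean and SD of three separate experiments.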

Hepatitis B virus [5] = test: Antiviral activity against Hepatitis B virus infected in HepG2.2.15 assessed as inhibition of HBsAg production at <91.2 +/- 3.5 uM by EIA; format: functional, organism-based; conditions: hepg2 2.2.15
Hepatitis B virus [6] = test: Antiviral activity against Hepatitis B virus infected in HepG2.2.15 assessed as inhibition of HBV replication at <245.1 +/- 4.8 uM by quantitative Southern blot hybridization analysis; format: functional, organism-based; conditions: hepg2 2.2.15
Hepatitis B virus [7] = test: Antiviral activity against Hepatitis B virus infected in HepG2.2.15 assessed as inhibition of HBsAg production at <245.1 +/- 4.8 uM by EIA; format: functional, organism-based; conditions: hepg2 2.2.15
Hepatitis B virus [8] = test: Antiviral activity against Hepatitis B virus infected in HepG2.2.15 assessed as inhibition of HBsAg production by EIA; format: functional, organism-based; conditions: HepG2 2.2.15
Method in brief: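 HBsAg secreted into the medium by confluent 2.2.15 cultures (RPMI 1640, 2% FBS) measured by semiquantitative enzyme immunoassay eight days after the first of eight consecutive daily treatments. Medium and compound were renewed daily, with an untreated cell control. Gives the 50% inhibitory concentration; mean and SD from three separate experiments.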

[9] = Selectivity index, ratio of CC50 for human HepG2.2.15 cells to IC50 for inhibition of HBsAg production; format: functional
Method in brief: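 SI = CC50/IC50. CC50 is from neutral red uptake after 9 days of treatment. IC50 is from HBsAg EIA after eight daily doses, in 2.2.15 cells.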

Hepatitis B virus [10] = test: Antiviral activity against Hepatitis B virus infected in HepG2.2.15 assessed as inhibition of HBV replication at <209.8 +/- 4.7 uM by quantitative Southern blot hybridization analysis; format: functional, organism-based; conditions: hepg2 2.2.15
Hepatitis B virus [11] = test: Antiviral activity against Hepatitis B virus infected in HepG2.2.15 assessed as inhibition of HBV replication at <900.5 +/- 5.3 uM by quantitative Southern blot hybridization analysis; format: functional, organism-based; conditions: hepg2 2.2.15
Hepatitis B virus [12] = test: Antiviral activity against Hepatitis B virus infected in HepG2.2.15 assessed as inhibition of HBsAg production at <163.9 +/- 4.4 uM by EIA; format: functional, organism-based; conditions: hepg2 2.2.15
Hepatitis B virus [13] = test: Antiviral activity against Hepatitis B virus infected in HepG2.2.15 assessed as inhibition of HBV replication at <506.3 +/- 3.2 uM by quantitative Southern blot hybridization analysis; format: functional, organism-based; conditions: hepg2 2.2.15
Hepatitis B virus [14] = test: Antiviral activity against Hepatitis B virus infected in HepG2.2.15 assessed as inhibition of HBV replication at <64.5 +/- 2.8 uM by quantitative Southern blot hybridization analysis; format: functional, organism-based; conditions: hepg2 2.2.15
Hepatitis B virus [15] = test: Antiviral activity against Hepatitis B virus infected in HepG2.2.15 assessed as inhibition of HBsAg production at <80.1 +/- 3.5 uM by EIA; format: functional, organism-based; conditions: hepg2 2.2.15
Hepatitis B virus [16] = test: Antiviral activity against Hepatitis B virus infected in HepG2.2.15 assessed as inhibition of HBV replication at <622.8 +/- 3.4 uM by quantitative Southern blot hybridization analysis; format: functional, organism-based; conditions: hepg2 2.2.15
Hepatitis B virus [17] = test: Antiviral activity against Hepatitis B virus infected in HepG2.2.15 assessed as inhibition of HBV replication at <757.8 +/- 4.3 uM by quantitative Southern blot hybridization analysis; format: functional, organism-based; conditions: hepg2 2.2.15
Hepatitis B virus [18] = test: Antiviral activity against Hepatitis B virus infected in HepG2.2.15 assessed as inhibition of HBsAg production at <227.0 +/- 4.1 uM by EIA; format: functional, organism-based; conditions: hepg2 2.2.15
Hepatitis B virus [19] = test: Antiviral activity against Hepatitis B virus infected in HepG2.2.15 assessed as inhibition of HBV replication at <227.0 +/- 4.1 uM by quantitative Southern blot hybridization analysis; format: functional, organism-based; conditions: hepg2 2.2.15
Hepatitis B virus [20] = test: Antiviral activity against Hepatitis B virus infected in HepG2.2.15 assessed as inhibition of HBsAg production at <74.8 +/- 3.9 uM by EIA; format: functional, organism-based; conditions: hepg2 2.2.15
Hepatitis B virus [21] = test: Antiviral activity against Hepatitis B virus infected in HepG2.2.15 assessed as inhibition of HBV replication at <74.8 +/- 3.9 uM by quantitative Southern blot hybridization analysis; format: functional, organism-based; conditions: hepg2 2.2.15
Hepatitis B virus [22] = test: Antiviral activity against Hepatitis B virus infected in HepG2.2.15 assessed as inhibition of HBsAg production at <101.2 +/- 3.8 by EIA; format: functional, organism-based; conditions: hepg2 2.2.15
Hepatitis B virus [23] = test: Antiviral activity against Hepatitis B virus infected in HepG2.2.15 assessed as inhibition of HBV replication at <739.9 +/- 3.6 uM by quantitative Southern blot hybridization analysis; format: functional, organism-based; conditions: hepg2 2.2.15
Hepatitis B virus [24] = test: Antiviral activity against Hepatitis B virus infected in HepG2.2.15 assessed as inhibition of HBV replication at <102.7 +/- 3.3 uM by quantitative Southern blot hybridization analysis; format: functional, organism-based; conditions: hepg2 2.2.15
Hepatitis B virus [25] = test: Antiviral activity against Hepatitis B virus infected in HepG2.2.15 assessed as inhibition of HBsAg production at <102.7 +/- 3.3 uM by EIA; format: functional, organism-based; conditions: hepg2 2.2.15
Hepatitis B virus [26] = test: Antiviral activity against Hepatitis B virus infected in HepG2.2.15 assessed as inhibition of HBV replication at <86.9 +/- 3.6 uM by quantitative Southern blot hybridization analysis; format: functional, organism-based; conditions: hepg2 2.2.15
Hepatitis B virus [27] = test: Antiviral activity against Hepatitis B virus infected in HepG2.2.15 assessed as inhibition of HBsAg production at <86.9 +/- 3.6 uM by EIA; format: functional, organism-based; conditions: hepg2 2.2.15
Hepatitis B virus [28] = test: Antiviral activity against Hepatitis B virus infected in HepG2.2.15 assessed as inhibition of HBsAg production at <76.3 +/- 3.3 uM by EIA; format: functional, organism-based; conditions: hepg2 2.2.15
Hepatitis B virus [29] = test: Antiviral activity against Hepatitis B virus infected in HepG2.2.15 assessed as inhibition of HBV replication at <556.9 +/- 1.8 uM by quantitative Southern blot hybridization analysis; format: functional, organism-based; conditions: hepg2 2.2.15
Hepatitis B virus [30] = test: Antiviral activity against Hepatitis B virus infected in HepG2.2.15 assessed as inhibition of HBsAg production at <64.5 +/- 4.2 uM by EIA; format: functional, organism-based; conditions: hepg2 2.2.15
Hepatitis B virus [31] = test: Antiviral activity against Hepatitis B virus infected in HepG2.2.15 assessed as inhibition of HBV replication at <64.5 +/- 4.2 uM by quantitative Southern blot hybridization analysis; format: functional, organism-based; conditions: hepg2 2.2.15
Hepatitis B virus [32] = test: Antiviral activity against Hepatitis B virus infected in HepG2.2.15 assessed as inhibition of HBsAg production at <2183.1 +/- 4.1 by EIA; format: functional, organism-based; conditions: hepg2 2.2.15

Row | IC50 (Hepatitis B virus [8]) [µM] | SMILES | Selectivity Index [1] | CC50 at 216 h [2] [µM] | Selectivity Index [9] | also measured
1 |  | Cc1ccc(SCc2nc3c(Cn4ccnc4)c(O)ccc3n2C)cc1 | 1.9 | 60.8 |  | IC50 (Hepatitis B virus [3]): Not Active; IC50 (Hepatitis B virus [4]): 32.6 µM
2 |  | Cc1ccc(SCc2nc3c(Cn4ccnc4C)c(O)ccc3n2C)cc1 | 2.5 | 91.2 |  | IC50 (Hepatitis B virus [5]): Not Active; IC50 (Hepatitis B virus [4]): 36.1 µM
3 |  | CN(C)Cc1c(O)ccc2c1nc(CSc1ccccc1)n2C |  | 245 |  | IC50 (Hepatitis B virus [6]): Not Active; IC50 (Hepatitis B virus [7]): Not Active
4 | 27 | CN1CCN(Cc2c(O)ccc3c2nc(CSc2ccccc2)n3C)CC1 |  | 210 | 7.8 | IC50 (Hepatitis B virus [10]): Not Active
5 | 401 | Cn1c(C[S+]([O-])c2ccccc2)nc2c(CN3CCOCC3)c(O)ccc21 (configuration not stated) |  | 900 | 2.2 | IC50 (Hepatitis B virus [11]): Not Active
6 |  | COc1ccc(SCc2nc3c(Cn4ccnc4C)c(O)ccc3n2C)cc1 | 3.7 | 164 |  | IC50 (Hepatitis B virus [12]): Not Active; IC50 (Hepatitis B virus [4]): 44.5 µM
7 | 62.6 | Cc1ccc(S(=O)(=O)Cc2nc3c(Cn4ccnc4)c(O)ccc3n2C)cc1 |  | 506 | 8.1 | IC50 (Hepatitis B virus [13]): Not Active
8 | 10.7 | CN1CCN(Cc2c(O)ccc3c2nc(CSc2ccc(F)cc2)n3C)CC1 |  | 64.5 | 6 | IC50 (Hepatitis B virus [14]): Not Active
9 |  | Cn1c(CSc2ccc(F)cc2)nc2c(Cn3ccnc3)c(O)ccc21 | 6.9 | 80.1 |  | IC50 (Hepatitis B virus [15]): Not Active; IC50 (Hepatitis B virus [4]): 11.6 µM
10 | 70.2 | Cn1c(CS(=O)(=O)c2ccccc2)nc2c(Cn3ccnc3)c(O)ccc21 |  | 623 | 8.9 | IC50 (Hepatitis B virus [16]): Not Active
11 | 176 | Cc1ccc([S+]([O-])Cc2nc3c(Cn4ccnc4)c(O)ccc3n2C)cc1 (configuration not stated) |  | 758 | 4.3 | IC50 (Hepatitis B virus [17]): Not Active
12 |  | Cn1c(CSc2ccccc2)nc2c(CN3CCCC3)c(O)ccc21 |  | 227 |  | IC50 (Hepatitis B virus [18]): Not Active; IC50 (Hepatitis B virus [19]): Not Active
13 |  | Cn1c(CSc2ccc(F)cc2)nc2c(CN3CCCC3)c(O)ccc21 |  | 74.8 |  | IC50 (Hepatitis B virus [20]): Not Active; IC50 (Hepatitis B virus [21]): Not Active
14 |  | Cc1nccn1Cc1c(O)ccc2c1nc(CSc1ccccc1)n2C | 13 | 101 |  | IC50 (Hepatitis B virus [4]): 7.8 µM; IC50 (Hepatitis B virus [22]): Not Active
15 | 326 | Cn1c(CS(=O)(=O)c2ccccc2)nc2c(CN3CCOCC3)c(O)ccc21 |  | 740 | 2.3 | IC50 (Hepatitis B virus [23]): Not Active
16 |  | COc1cccc(SCc2nc3c(Cn4ccnc4C)c(O)ccc3n2C)c1 |  | 103 |  | IC50 (Hepatitis B virus [24]): Not Active; IC50 (Hepatitis B virus [25]): Not Active
17 |  | Cn1c(CSc2ccccc2)nc2c(CN3CCOCC3)c(O)ccc21 |  | 86.9 |  | IC50 (Hepatitis B virus [26]): Not Active; IC50 (Hepatitis B virus [27]): Not Active
18 |  | Cn1c(CSc2ccccc2)nc2c(Cn3ccnc3)c(O)ccc21 | 8.4 | 76.3 |  | IC50 (Hepatitis B virus [28]): Not Active; IC50 (Hepatitis B virus [4]): 9.1 µM
19 | 189 | Cn1c(C[S+]([O-])c2ccccc2)nc2c(Cn3ccnc3)c(O)ccc21 (configuration not stated) |  | 557 | 2.9 | IC50 (Hepatitis B virus [29]): Not Active
20 |  | COc1ccc(SCc2nc3c(Cn4ccnc4)c(O)ccc3n2C)cc1 |  | 64.5 |  | IC50 (Hepatitis B virus [30]): Not Active; IC50 (Hepatitis B virus [31]): Not Active
21 |  | Nc1ccn([C@@H]2CS[C@H](CO)O2)c(=O)n1 [LAMIVUDINE] | 9.1 | 2180 |  | IC50 (Hepatitis B virus [32]): Not Active

Source: ChEMBL document CHEMBL1287795, “Synthesis and biological evaluation of 1H-benzimidazol-5-ols as potent HBV inhibitors” (Bioorg Med Chem Lett, 2010)
